Measured values taken from paper PMC8828683 (Stem Cell Reports, 2022).

How the values were obtained:
Format in all cases: cell-based, human
NTERA-2 ECC [1] = experiment: Cells with <2N DNA by FACS of permeabilized cells stained with PI; settings: Homo sapiens, NTERA2, read-out: IC50 DNA (50% of cells with <2N DNA)
In short: (§1)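 Cells were exposed to a range of test compound concentrations alongside vehicle (DMSO) controls. They were then permeabilized, stained with propidium iodide, and DNA content was read by flow cytometry. IC50 is the concentration at which 50% of cells hold <2N DNA, from 3 independent repetitions with SEM. Line averages and differentiated/pluripotent ratios are derived from these IC50s. NTERA-2 was also run as a time course at 5 μM, normalized to vehicle at each time point.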

[2] = tested on: HFF-1 normal skin fibroblast; experiment: Live cells / PCD by FACS of nonpermeabilized cells stained with annexin-V and PI; settings: Homo sapiens, HFF-1, read-out: IC50 Live Cells
In short: (§2)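 Cells were seeded so that vehicle wells stayed subconfluent, then treated with a range of test compound concentrations for 4 days. Without permeabilization, they were stained with annexin-V-FITC and propidium iodide and analysed by flow cytometry. Double-negative cells (Q3) were scored as live and Q1+Q2 as programmed death. Vehicle was set to 100% viable and 0% dead. Results are the mean of three independent assays with SEM; group averages and ratios are derived from the IC50s.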

[3] = tested on: HFF-1 normal skin fibroblast; experiment: Cells with <2N DNA by FACS of permeabilized cells stained with PI; settings: Homo sapiens, HFF-1, read-out: IC50 DNA (50% of cells with <2N DNA)
In short: as §1

NTERA-2 ECC [4] = experiment: Live cells / PCD by FACS of nonpermeabilized cells stained with annexin-V and PI
In short: as §2

IC50 (NTERA-2 ECC [1]): 400 nM
IC50 (NTERA-2 ECC [4]; Homo sapiens, NTERA2, 96 h, read-out: IC50 Live Cells): 200 nM
Structure (SMILES): Cc1cccc(/C=N/Nc2cc(N3CCOCC3)nc(OCCc3ccccn3)n2)c1 [Apilimod]
IC50 [2]: > 10000 nM
IC50 [3]: > 10000 nM
Effectiveness relative to WX8 (NTERA-2 ECC [4]; NTERA-2 cells): about 10 times
